Test [1] has as its system Cryptococcus neoformans. Put plainly: Minimum inhibitory concentration towards Cryptococcus neoformans. The test is classed as functional.
Test [2] concerns Agrobacterium tumefaciens. Put plainly: Minimum inhibitory concentration towards Agrobacterium tumefaciens. The test is classed as functional.
The test system of the next test is Klebsiella pneumoniae. The test is described as follows: Minimum inhibitory concentration towards Klebsiella pneumoniae. The test is classed as functional.
A further test deals with Staphylococcus aureus. The test is described as follows: Minimum inhibitory concentration towards Staphylococcus aureus. The test is classed as functional.
A further test has as its system Trichophyton benhamiae. Put plainly: Minimum inhibitory concentration towards Trichophyton mentagrophytes. The test is classed as functional, Trichophyton mentagraphytes.
Another test relates to Microsporum canis. The test is described as follows: Minimum inhibitory concentration towards Microsporum canis. The test is classed as functional.
The test system of another test is Pseudomonas aeruginosa. Put plainly: Minimum inhibitory concentration towards Pseudomonas aeruginosa. The test is classed as functional.
The test system of test [3] is Candida albicans. The test is described as follows: Minimum inhibitory concentration towards Candida albicans. The test is classed as functional.
The test system of a further test is Aspergillus fumigatus. The test is described as follows: Minimum inhibitory concentration towards Aspergillus fumigatus. The test is classed as functional.
Test [4] deals with Rattus norvegicus. The test is described as follows: Anticancer activity against lymphoid leukemia P388 in rats at a dose of 10 mg/kg. The test is classed as functional. The essentials: (§1)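 Lymphoid leukaemia P 388 in rats, four animals per group, given 10 mg/kg. Survivors counted. Activity expressed as T/C (%) of treated versus control.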
For test [5], the system named is Rattus norvegicus. Put plainly: Number of survivors out of 4 rats treated at 10 mg/kg. The test is classed as functional. The essentials:
as §1

In test [6] the test system is Cryptococcus neoformans. Put plainly: Minimum inhibitory concentration towards C. neoformans; value ranges from 3.5-3.9 ug/mL. The test is classed as functional, organism-based.
In test [7] the test system is Candida albicans. Put plainly: Minimum inhibitory concentration towards C. albicans; value ranges from 7.8-7.9 ug/mL. The test is classed as functional, organism-based.
The subject of test [8] is Rattus norvegicus. The test is described as follows: Anticancer activity against Lymphoid Leukemia L-1210 in rats at dose of 1.56 mg/kg. The test is classed as functional. In outline:
(§2)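 Lymphoid leukaemia L-1210 in rats, six animals per dose group, doses 1.56–25 mg/kg. Survivors counted per group. T/C (%) compares a tumour evaluation parameter in treated versus control animals.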

Test [9] deals with Rattus norvegicus. Put plainly: Number of survivors out of 6 rats treated at 3.12 mg/kg. The test is classed as functional. In outline: as §2
In test [10] the test system is Rattus norvegicus. Put plainly: Number of survivors out of 6 rats treated at 1.56 mg/kg. The test is classed as functional. The essentials: as §2
For test [11], the system named is Rattus norvegicus. Put plainly: Number of survivors out of 6 rats treated at 6.25 mg/kg. The test is classed as functional. The essentials:
as §2

For test [12], the system named is Rattus norvegicus. Put plainly: Anticancer activity against Lymphoid Leukemia L-1210 in rats at dose of 3.12 mg/kg. The test is classed as functional. The essentials: as §2
The test system of test [13] is Rattus norvegicus. Put plainly: Anticancer activity against Lymphoid Leukemia L-1210 in rats at dose of 6.25 mg/kg. The test is classed as functional. The essentials: as §2
For another test, the system named is Influenza A virus. The test is described as follows: In vitro antiviral activity of compound against Influenza-A virus. The test is classed as functional.
Test [14] relates to Rattus norvegicus. Put plainly: Anticancer activity against Lymphoid Leukemia L-1210 in rats at dose of 25.0 mg/kg; Toxic. The test is classed as functional, organism-based. Also noted: dose 25 mg/kg.
Test [15] deals with Rattus norvegicus. The test is described as follows: Number of survivors out of 6 rats treated at 25 mg/kg. The test is classed as functional. The essentials:
as §2

Test [16] deals with Rattus norvegicus. Put plainly: Number of survivors out of 6 rats treated at 12.5 mg/kg. The test is classed as functional.
The subject of test [17] is Rattus norvegicus. Put plainly: Anticancer activity against Lymphoid Leukemia L-1210 in rats at dose of 12.5 mg/kg. The test is classed as functional.

Converted amounts (≈) assume the structure as drawn.

The results in this text go back to ChEMBL document CHEMBL1146764, “Synthesis and evaluation of novel 1,4-naphthoquinone derivatives as antiviral, antifungal and anticancer agents” (2004).

One may read the MIC as the lowest concentration found to suppress growth. Broadly, the T/C is the ratio of treated to control. A word on the Inhibition: it is the percentage by which the read-out fell short of the control. Lower therefore signals a response near the control.

On to `O=C1C=CC(=O)C(Sc2ccccc2C(=O)O)=C1`, for which the minimum inhibitory concentration (MIC) is 50 µg/mL (≈ 192 µM) in the test with Cryptococcus neoformans [1]; > 50 µg/mL in test [2]; 25 µg/mL (≈ 96.1 µM) in the test with Klebsiella pneumoniae; > 50 µg/mL against Staphylococcus aureus; > 50 µg/mL against Trichophyton benhamiae; > 50 µg/mL in the test on Microsporum canis. The values for the MIC with Pseudomonas aeruginosa, against Candida albicans [3] and against Aspergillus fumigatus were 25 µg/mL (≈ 96.1 µM), > 50 µg/mL and > 50 µg/mL, respectively.
For `O=C1C=C(SCCC(=O)N2CCCCC2)C(=O)c2ccccc21`, the T/C with Rattus norvegicus [4] is 30%. Besides, in the test with Rattus norvegicus [5], the Survivors stood at 4.
For the compound NYSTATIN, the figures for the MIC against Cryptococcus neoformans [6] and in the test with Candida albicans [7] were 3.9 µg/mL and 7.9 µg/mL, respectively.
With `O=C1C=CC(=O)c2c1c(O)c1sc3ccccc3c(=O)c1c2O`, the MIC with Cryptococcus neoformans [1] is > 50 µg/mL; in the test with Trichophyton benhamiae, 25 µg/mL (≈ 77.1 µM); in the test with Microsporum canis it was > 50 µg/mL; against Candida albicans [3], > 50 µg/mL; in the test with Aspergillus fumigatus it was > 50 µg/mL.
With `NC(=O)CCSC1=CC(=O)c2ccccc2C1=O`, in the test on Rattus norvegicus [4], the T/C came out at 49%. In the test on Rattus norvegicus [5], this compound came in with a Survivors of 4.
As to `O=C(O)c1ccccc1SC1=CC(=O)c2c(Cl)ccc(O)c2C1=O`, the MIC in the test on Cryptococcus neoformans [1] was > 50 µg/mL; in test [2], > 50 µg/mL; against Klebsiella pneumoniae, 25 µg/mL (≈ 69.3 µM); in the test on Staphylococcus aureus it was > 50 µg/mL; against Trichophyton benhamiae, 25 µg/mL (≈ 69.3 µM); with Microsporum canis, > 50 µg/mL. For the same compound, the MIC with Pseudomonas aeruginosa was 50 µg/mL (≈ 139 µM); against Candida albicans [3], > 50 µg/mL; in the test on Aspergillus fumigatus it was > 50 µg/mL.
On to `C[C@@H]1[C@H](O)[C@@H](C)/C=C/C=C/C=C/C=C/C=C/C=C/C=C/[C@H](O[C@@H]2O[C@H](C)[C@@H](O)[C@H](N)[C@@H]2O)C[C@@H]2O[C@](O)(C[C@@H](O)C[C@@H](O)[C@H](O)CC[C@@H](O)C[C@@H](O)CC(=O)O[C@H]1C)C[C@H](O)[C@H]2C(=O)O` [AMPHOTERICIN B], for which the MIC was 0.78 µg/mL (≈ 0.844 µM) in the test on Cryptococcus neoformans [1], 1.56 µg/mL (≈ 1.69 µM) against Trichophyton benhamiae, 1.56 µg/mL (≈ 1.69 µM) with Microsporum canis and 0.39 µg/mL (≈ 0.422 µM) with Candida albicans [3].
As to `O=C1C=C(Sc2ccccc2)C(=O)c2ccccc21`, the minimal inhibitory concentration (MIC) in the test with Cryptococcus neoformans [1] is 1.56 µg/mL (≈ 5.86 µM); in [2], > 50 µg/mL; against Klebsiella pneumoniae it was > 50 µg/mL; against Staphylococcus aureus, 25 µg/mL (≈ 93.9 µM); in the test on Trichophyton benhamiae, < 0.78 µg/mL; with Microsporum canis it was < 0.98 µg/mL. Moreover, the figures for the minimum inhibitory concentration (MIC) against Pseudomonas aeruginosa, against Candida albicans [3] and against Aspergillus fumigatus were > 50 µg/mL, 12.5 µg/mL (≈ 46.9 µM) and 25 µg/mL (≈ 93.9 µM), respectively.
For the compound `O=C(O)CCCSC1=CC(=O)c2ccccc2C1=O`, the minimum inhibitory concentration (MIC) is > 50 µg/mL in the test on Cryptococcus neoformans [1]; 50 µg/mL (≈ 181 µM) against Klebsiella pneumoniae; 12.5 µg/mL (≈ 45.2 µM) against Staphylococcus aureus; 25 µg/mL (≈ 90.5 µM) in the test on Trichophyton benhamiae; > 50 µg/mL with Microsporum canis; > 50 µg/mL against Candida albicans [3]. Besides, the minimal inhibitory concentration (MIC) against Aspergillus fumigatus was > 50 µg/mL. In addition, the T/C in the test with Rattus norvegicus [8] was determined as 89%; in the test with Rattus norvegicus [12], 96%; in the test on Rattus norvegicus [13], 100%. Besides, the Survivors in the test on Rattus norvegicus [9], with Rattus norvegicus [10] and with Rattus norvegicus [11] was 6 in each case.
As for `O=C(O)CCSC1=CC(=O)c2c(O)ccc(O)c2C1=O`, the Inhibition in the test on Influenza A virus is listed as 52%.
Turning to `O=C1C(Sc2cccc3ccccc23)=C(Sc2cccc3ccccc23)C(=O)c2ccccc21`, the minimal inhibitory concentration (MIC) in test [2] is > 50 µg/mL; in the test with Klebsiella pneumoniae, > 50 µg/mL; with Staphylococcus aureus, 50 µg/mL (≈ 105 µM); with Pseudomonas aeruginosa it was > 50 µg/mL.
As to GENTAMICIN, the MIC with Klebsiella pneumoniae amounted to 0.39 µg/mL; in the test with Staphylococcus aureus, 0.78 µg/mL; in the test with Pseudomonas aeruginosa, 0.78 µg/mL.
With `O=C(O)CCCSC1=CC(=O)c2c(O)ccc(O)c2C1=O`, the MIC was 1.56 µg/mL (≈ 5.06 µM) in the test on Cryptococcus neoformans [1]; 12.5 µg/mL (≈ 40.5 µM) in test [2]; 50 µg/mL (≈ 162 µM) with Klebsiella pneumoniae; > 50 µg/mL against Staphylococcus aureus; 3.12 µg/mL (≈ 10.1 µM) against Trichophyton benhamiae; 3.12 µg/mL (≈ 10.1 µM) in the test on Microsporum canis. Moreover, the minimum inhibitory concentration (MIC) against Pseudomonas aeruginosa was > 50 µg/mL; with Candida albicans [3], 3.12 µg/mL (≈ 10.1 µM); in the test with Aspergillus fumigatus, > 50 µg/mL.
`O=C1C(=O)c2ccccc2C(O)=C1Sc1ccccc1`: the MIC is > 50 µg/mL with Cryptococcus neoformans [1]; 6.25 µg/mL (≈ 22.1 µM) with Trichophyton benhamiae; 25 µg/mL (≈ 88.6 µM) against Microsporum canis; 25 µg/mL (≈ 88.6 µM) with Candida albicans [3]; > 50 µg/mL in the test on Aspergillus fumigatus. For the same compound, the Inhibition with Influenza A virus worked out at 50%.
Regarding `O=C(O)CCCSC1=CC(=O)c2c(Cl)ccc(O)c2C1=O`, the MIC in the test on Cryptococcus neoformans [1] was > 50 µg/mL; against Trichophyton benhamiae, 25 µg/mL (≈ 76.5 µM); in the test on Microsporum canis, > 50 µg/mL; in the test on Candida albicans [3], > 50 µg/mL; in the test on Aspergillus fumigatus, > 50 µg/mL.
With `Clc1ccc(COC(Cn2ccnc2)c2ccc(Cl)cc2Cl)c(Cl)c1` (stereo not drawn) [MICONAZOLE], the minimum inhibitory concentration (MIC) is 12.5 µg/mL (≈ 30 µM) in the test on Cryptococcus neoformans [1]; < 0.78 µg/mL against Trichophyton benhamiae; < 0.78 µg/mL against Microsporum canis; 25 µg/mL (≈ 60.1 µM) against Candida albicans [3]; 12.5 µg/mL (≈ 30 µM) with Aspergillus fumigatus.
As to `O=C1C(Sc2ccccc2)=C(Sc2ccccc2)C(=O)c2c(Cl)ccc(O)c21`, the MIC in the test with Cryptococcus neoformans [1] is > 50 µg/mL; with Trichophyton benhamiae, > 50 µg/mL; against Microsporum canis, 50 µg/mL (≈ 118 µM); in the test with Candida albicans [3], > 50 µg/mL; with Aspergillus fumigatus, 50 µg/mL (≈ 118 µM).
For the compound `O=C(O)CCSC1=CC(=O)c2ccccc2C1=O`, the T/C entry in the test with Rattus norvegicus [14] was “Toxic”; with Rattus norvegicus [17], 110%; in the test on Rattus norvegicus [13], 115%. The MIC in [2] was 25 µg/mL (≈ 95.3 µM); against Klebsiella pneumoniae, 50 µg/mL (≈ 191 µM); against Staphylococcus aureus, 12.5 µg/mL (≈ 47.7 µM); with Pseudomonas aeruginosa, 12.5 µg/mL (≈ 47.7 µM). Moreover, the Survivors in the test with Rattus norvegicus [15] amounted to 1; in the test with Rattus norvegicus [16], 6; in the test with Rattus norvegicus [11] it was 6.
Turning to `O=C1C(Sc2cccc3ccccc23)=C(Sc2cccc3ccccc23)C(=O)c2c(Cl)ccc(O)c21`, the MIC in the test on Cryptococcus neoformans [1] was > 50 µg/mL; with Trichophyton benhamiae, 50 µg/mL (≈ 95.2 µM); in the test on Microsporum canis, > 50 µg/mL; with Candida albicans [3], 50 µg/mL (≈ 95.2 µM); in the test with Aspergillus fumigatus, > 50 µg/mL.
